Values after ≈ are worked out from the molar mass of the structure shown. Active and inactive are the calls of the source. The rule behind the calls is not given here.
Key:
[1] = tested on: Mus musculus; experiment: Toxicity in mouse Colon 38 cells xenografted C57BL/6 mouse assessed as mortality at 3 mg/kg, iv administered as a single dose; type: organism-based, MC-38; set-up: dose 3 mg/kg, route intravenous; settings: in vivo
[2] = tested on: Hepacivirus hominis; experiment: Inhibition of HCV […] by quantitative RT-PCR
Summary of the method: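 HCV replicon cells, 1×10^4 per well, were plated and the next day exposed to serially diluted compounds in DMEM with 2% FBS and 0.5% DMSO at 37 °C. Total RNA was extracted and HCV RNA copy number was measured by quantitative RT-PCR. Five replicates per point; MIC reported.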

[3] = tested on: Radical scavenging activity; experiment: Antioxidant activity against DPPH radical scavenging activity after 30 mins by ELISA; type: functional; set-up: concentration or dose not given beside the values
Summary of the method: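 DPPH radical scavenging. Compounds were dissolved in DMSO and serially diluted, 0.0–100 μM/ml. 10 µl was added to 90 µl of 100 µM DPPH in methanol and incubated 30 min at 37 °C in the dark. Decrease in absorbance was read at 515 nm. % reduction = [(A_B − A_A)/A_B] × 100, against a DMSO/DPPH blank. Triplicate.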

[4] = Antioxidant activity against peroxynitrite-induced tyrosine nitration after 15 mins by HPLC; type: functional
Summary of the method: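 Tyrosine (100 μM) was reacted with equimolar peroxynitrite and increasing compound concentrations (0–300 μM) in 100 mM phosphate buffer pH 7.4 at 37 °C for 15 min. 3-Nitrotyrosine formation was measured by reverse-phase C18 HPLC using a methanol/water/HCl and acetonitrile/water/HCl mobile phase. IC50 reported.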

[5] = tested on: MC-38; experiment: Growth inhibition of mouse Colon 38 cells after 72 hrs by sulforhodamine B assay relative to etoposide; type: functional
Summary of the method: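 Exponentially growing cells were seeded on day 0. Graded drug concentrations were added on day 1, followed by 72 h at 37 °C. Cell number was estimated by SRB assay, with a separate day-1 count. GI50 is the concentration giving a 50% reduction in net protein increase versus control.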

[6] = tested on: MC-38; experiment: Antitumor activity against mouse Colon 38 cells xenografted in C57BL/6 mouse assessed as tumor volume at 3 mg/kg, iv administered as a single dose; type: functional, organism-based; set-up: dose 3 mg/kg
Summary of the method: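 Female C57BL/6 mice, 6 weeks old, were inoculated s.c. in the flank with about 30 mg Colon 38 tumor tissue. When tumors reached approximately 300 mm³ (day 1), mice were randomized, n = 5 per group. Compound in 5% glucose was given as a single i.v. tail-vein dose on day 1; controls received 5% glucose. Tumor volume = ([…])/2; body weight also recorded.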

[7] = tested on: Mus musculus; experiment: Toxicity in mouse Colon 38 cells xenografted C57BL/6 mouse assessed as body weight change at 3 mg/kg, iv administered as a single dose; type: organism-based, MC-38; set-up: dose 3 mg/kg, route intravenous; settings: in vivo
Summary of the method: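 Female C57BL/6 mice, 6 weeks old, had about 30 mg of Colon 38 tumour tissue implanted s.c. in the flank. When tumours reached about 300 mm³ on day 1, mice were randomised into control and treatment groups (n = 5 each). Compound in 5% glucose was given once on day 1 by tail-vein i.v. injection; controls received 5% glucose. Body weight was tracked over subsequent days.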

[8] = biological target: DNA topoisomerase 2-alpha (Mus musculus) (UniProt Q01320); experiment: Inhibition of mouse DNA topoisomerase 2 assessed as relaxation of supercoiled pBR322 plasmid DNA after 1 hr by electrophoresis relative to etoposide
DNA topoisomerase 2-alpha (Mus musculus), sequence (Q01320 whole entry): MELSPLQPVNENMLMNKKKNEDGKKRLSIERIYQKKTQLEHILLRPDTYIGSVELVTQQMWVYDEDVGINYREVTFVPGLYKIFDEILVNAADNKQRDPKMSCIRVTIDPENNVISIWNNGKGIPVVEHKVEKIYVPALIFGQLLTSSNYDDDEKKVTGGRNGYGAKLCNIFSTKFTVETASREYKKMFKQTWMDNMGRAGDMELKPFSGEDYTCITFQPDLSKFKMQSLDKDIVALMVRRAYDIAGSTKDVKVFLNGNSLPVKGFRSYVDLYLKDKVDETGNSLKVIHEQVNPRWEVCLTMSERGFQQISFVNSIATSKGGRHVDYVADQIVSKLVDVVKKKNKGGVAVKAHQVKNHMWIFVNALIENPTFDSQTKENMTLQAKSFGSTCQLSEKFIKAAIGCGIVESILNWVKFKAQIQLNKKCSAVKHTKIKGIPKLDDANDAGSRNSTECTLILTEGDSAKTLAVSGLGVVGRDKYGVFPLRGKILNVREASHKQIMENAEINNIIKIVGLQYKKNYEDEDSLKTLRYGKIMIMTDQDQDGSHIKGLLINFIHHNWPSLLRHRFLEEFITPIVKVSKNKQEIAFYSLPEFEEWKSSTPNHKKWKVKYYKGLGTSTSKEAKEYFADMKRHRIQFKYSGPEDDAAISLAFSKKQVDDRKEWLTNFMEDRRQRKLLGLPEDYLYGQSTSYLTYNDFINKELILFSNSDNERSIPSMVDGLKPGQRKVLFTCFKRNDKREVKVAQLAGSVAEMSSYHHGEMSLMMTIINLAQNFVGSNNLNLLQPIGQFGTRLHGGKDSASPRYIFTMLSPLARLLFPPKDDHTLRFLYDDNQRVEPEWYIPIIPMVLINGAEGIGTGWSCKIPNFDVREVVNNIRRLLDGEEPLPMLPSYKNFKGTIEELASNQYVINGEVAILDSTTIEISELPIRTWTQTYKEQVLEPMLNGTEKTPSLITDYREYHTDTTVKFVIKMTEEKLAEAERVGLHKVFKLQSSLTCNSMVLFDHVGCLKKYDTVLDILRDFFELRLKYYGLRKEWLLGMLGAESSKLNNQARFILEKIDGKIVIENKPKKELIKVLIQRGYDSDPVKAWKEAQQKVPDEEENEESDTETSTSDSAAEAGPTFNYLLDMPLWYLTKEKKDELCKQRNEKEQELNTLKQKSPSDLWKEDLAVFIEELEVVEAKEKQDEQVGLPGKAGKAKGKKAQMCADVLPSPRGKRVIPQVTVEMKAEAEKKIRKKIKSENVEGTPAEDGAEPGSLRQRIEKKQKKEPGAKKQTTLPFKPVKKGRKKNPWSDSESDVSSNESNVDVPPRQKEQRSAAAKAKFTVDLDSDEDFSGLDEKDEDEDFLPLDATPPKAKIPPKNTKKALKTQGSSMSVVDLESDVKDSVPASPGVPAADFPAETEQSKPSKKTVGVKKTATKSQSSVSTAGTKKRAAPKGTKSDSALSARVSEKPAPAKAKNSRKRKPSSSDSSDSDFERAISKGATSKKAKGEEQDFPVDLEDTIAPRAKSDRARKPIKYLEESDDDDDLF
Summary of the method: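 Topoisomerase II was purified from P388 cells. 0.125 μg supercoiled pBR-322 DNA was incubated with 1 unit of enzyme at 30 °C for 1 h in 50 mM Tris–HCl pH 8.0, 100 mM KCl, 10 mM MgCl2, 0.5 mM DTT, 1 mM ATP and 30 μg/ml BSA. Products were resolved on 0.7% agarose in TBE and stained with ethidium bromide.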

[9] = tested on: Measles virus (SSPE virus); experiment: Antiviral activity against measles virus infected in hamster brain assessed as inhibition of subacute sclerosing panencephalitis dosed intracranially by HPLC

Compound	Activity [1]	MIC [2]	Activity [3]	IC50 [4]	RatioGI50 [5]	Activity [6]	Activity [7]	Ratio [8]	MIC [9]
CC(=O)c1nn(-c2ccccc2)cc1C(=O)c1nn(-c2ccccc2)cc1C(=O)c1nn(-c2ccccc2)cc1C(=O)c1ccccc1	Non-toxic	0.171 mg/L (≈ 0.271 µM)	95%	42.1 µM	150.8	Active	Non-toxic	151	3.71 mg/L (≈ 5.89 µM)
CC(=O)c1nn(-c2ccccc2)cc1C(=O)c1nn(-c2ccc(C)cc2)cc1C(=O)c1ccccc1	Non-toxic	0.322 mg/L (≈ 0.679 µM)	94%	44.1 µM	38.46	Active	Non-toxic	38.4	4.12 mg/L (≈ 8.68 µM)
Cc1c(C)c2c(c(C)c1O)CCC(C)(C(=O)O)O2 (centres undefined) [TROLOX]				58.4 µM					
CN(C)/C=C/C(=O)c1nn(-c2ccccc2)cc1C(=O)c1nn(-c2ccc(Cl)cc2)cc1C(=O)c1ccccc1	Non-toxic	0.323 mg/L (≈ 0.587 µM)	93%	44.6 µM	37.97	Active	Non-toxic	37.9	4.15 mg/L (≈ 7.55 µM)
CC(=O)c1nn(-c2ccccc2)cc1C(=O)c1nn(-c2ccc([N+](=O)[O-])cc2)cc1C(=O)c1ccccc1	Non-toxic	0.155 mg/L (≈ 0.307 µM)	96%	36.6 µM	194.8	Active	Non-toxic	195	3.22 mg/L (≈ 6.36 µM)
CC(=O)c1nn(-c2ccc(Cl)cc2)cc1C(=O)c1ccccc1		0.161 mg/L (≈ 0.496 µM)	95.5%	38.1 µM	178.6			178	3.52 mg/L (≈ 10.8 µM)
O=C1O[C@H]([C@@H](O)CO)C(O)=C1O			79%						
Cc1ccc(-n2cc(C(=O)c3ccccc3)c(C(=O)/C=C/N(C)C)n2)cc1	Non-toxic	0.15 mg/L (≈ 0.417 µM)	96.6%	34.2 µM	260.4	Active	Non-toxic	260	3.18 mg/L (≈ 8.84 µM)
CC(=O)c1nn(-c2ccccc2)cc1C(=O)c1ccccc1	Non-toxic	0.162 mg/L (≈ 0.558 µM)	95.2%	39.5 µM	168.5	Active	Non-toxic	168	3.62 mg/L (≈ 12.5 µM)
CC(=O)c1nn(-c2ccccc2)cc1C(=O)c1nn(-c2ccc(Cl)cc2)cc1C(=O)c1ccccc1	Non-toxic	0.147 mg/L (≈ 0.297 µM)	97.7%	32.2 µM	260.9	Active	Non-toxic	261	3.11 mg/L (≈ 6.29 µM)
CN(C)/C=C/C(=O)c1nn(-c2ccccc2)cc1C(=O)c1nn(-c2ccccc2)cc1C(=O)c1ccccc1	Non-toxic	0.291 mg/L (≈ 0.564 µM)	94.7%	44 µM	142.9	Active	Non-toxic	143	3.99 mg/L (≈ 7.74 µM)
CN(C)/C=C/C(=O)c1nn(-c2ccccc2)cc1C(=O)c1ccccc1	Non-toxic	0.32 mg/L (≈ 0.926 µM)	94.5%	44 µM	136.4	Active	Non-toxic	136	4 mg/L (≈ 11.6 µM)
CC(=O)c1nn(-c2ccc([N+](=O)[O-])cc2)cc1C(=O)c1ccccc1	Non-toxic	0.144 mg/L (≈ 0.429 µM)	98.2%	31.5 µM	260.9	Active	Non-toxic	261	3.09 mg/L (≈ 9.21 µM)
Cc1ccc(-n2cc(C(=O)c3ccccc3)c(C(=O)c3cn(-c4ccccc4)nc3C(=O)/C=C/N(C)C)n2)cc1	Non-toxic	0.181 mg/L (≈ 0.342 µM)	94.9%	42.2 µM	150	Active	Non-toxic	150	3.82 mg/L (≈ 7.21 µM)
CC(=O)c1nn(-c2ccccc2)cc1C(=O)c1nn(-c2ccccc2)cc1C(=O)c1nn(-c2ccc(Cl)cc2)cc1C(=O)c1ccccc1	Non-toxic	0.151 mg/L (≈ 0.227 µM)	96.1%	35.1 µM	196.1	Active	Non-toxic	196	3.2 mg/L (≈ 4.81 µM)
CC(=O)c1nn(-c2ccccc2)cc1C(=O)c1nn(-c2ccccc2)cc1C(=O)c1nn(-c2ccc(C)cc2)cc1C(=O)c1ccccc1	Non-toxic	0.149 mg/L (≈ 0.231 µM)	96.9%	34 µM	260.6	Active	Non-toxic	261	3.12 mg/L (≈ 4.84 µM)
CC(=O)c1nn(-c2ccc(C)cc2)cc1C(=O)c1ccccc1	Non-toxic	0.159 mg/L (≈ 0.522 µM)	95.8%	37.8 µM	188.7	Active	Non-toxic	189	3.42 mg/L (≈ 11.3 µM)

Reference: ChEMBL document CHEMBL1154840, “New pyrazoles incorporating pyrazolylpyrazole moiety: synthesis, anti-HCV and antitumor activity” (Eur J Med Chem, 2010)
